Measurements pooled from the literature.
Each line is one published result; the experiments were not run side by side.
Target: Discoidin domain-containing receptor 2 (DDR2, Homo sapiens, UniProt Q16832)
Residues used in one study (Q16832 22-855): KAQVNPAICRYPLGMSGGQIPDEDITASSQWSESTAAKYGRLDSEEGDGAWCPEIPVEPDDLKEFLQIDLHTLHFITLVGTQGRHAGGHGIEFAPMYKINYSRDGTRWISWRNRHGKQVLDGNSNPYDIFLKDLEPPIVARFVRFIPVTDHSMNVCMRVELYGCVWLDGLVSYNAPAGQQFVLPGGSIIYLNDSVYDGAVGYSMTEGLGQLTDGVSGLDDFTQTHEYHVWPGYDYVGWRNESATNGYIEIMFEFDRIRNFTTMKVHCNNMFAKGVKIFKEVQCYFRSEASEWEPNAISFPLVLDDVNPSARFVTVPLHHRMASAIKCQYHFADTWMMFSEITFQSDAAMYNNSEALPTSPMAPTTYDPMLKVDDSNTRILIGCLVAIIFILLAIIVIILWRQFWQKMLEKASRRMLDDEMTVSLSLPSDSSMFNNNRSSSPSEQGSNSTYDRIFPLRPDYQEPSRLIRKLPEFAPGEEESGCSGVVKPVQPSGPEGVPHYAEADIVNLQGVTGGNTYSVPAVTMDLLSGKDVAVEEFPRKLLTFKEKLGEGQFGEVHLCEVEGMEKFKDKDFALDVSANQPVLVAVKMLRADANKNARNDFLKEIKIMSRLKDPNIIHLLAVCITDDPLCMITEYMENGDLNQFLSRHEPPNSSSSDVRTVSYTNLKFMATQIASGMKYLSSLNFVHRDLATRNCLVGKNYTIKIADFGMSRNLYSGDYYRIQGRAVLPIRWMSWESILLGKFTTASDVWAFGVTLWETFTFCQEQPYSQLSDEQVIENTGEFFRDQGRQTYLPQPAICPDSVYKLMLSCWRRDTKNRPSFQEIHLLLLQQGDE

SMILES | test | conditions | remaining binding
CN(C)c1nccc(-c2cnn3ncccc23)n1 | binding | 1 µM | 100%
COc1cnc(Nc2cccc(S(N)(=O)=O)c2)nc1N1CCN(c2ccccc2)C(=O)C1 | binding, competition with immobilised ligand | 1 µM | 100%
O=C(c1ccc(Nc2ncc(Cl)c(-c3ccc(Cl)s3)n2)cc1)N1CCC(N2CCCC2)CC1 | binding, competition with immobilised ligand | 1 µM | 33%
CC(=O)C1=C(C)N(c2cccc(C(F)(F)F)c2)C(=O)N[C@@H]1c1ccc(C#N)nc1 | cell-free assay, competition with immobilised ligand | 1 µM | 87.6%
CN(CCCC(F)(F)F)c1nccc(-c2cnn3ncccc23)n1 | binding | 1 µM | 96%
c1cncc(-c2cccc(Nc3nccc(NC4CCCCC4)n3)c2)c1 | binding, competition with immobilised ligand | 10 µM | 86%
N[C@@H]1CCN(c2nccc(-c3cnn4ncccc34)n2)C1 | binding | 1 µM | 100%
Cc1cnc(Nc2ccc(C(=O)N3CCC(N4CCCC4)CC3)cc2)nc1-c1cc2ccccc2s1 | binding, competition with immobilised ligand | 1 µM | 8%
O=C(O)c1cc(-c2ccc(C3CCNCC3)cc2)c2ccc(-c3ccc(C(F)(F)F)cc3)cc2c1 | cell-free assay, competition with immobilised ligand | 1 µM | 100%
FC(F)(F)Oc1cccc(-c2cnc3ccc(-c4ccncc4)nn23)c1 | cell-free assay, competition with immobilised ligand | 5 µM | 55%
O=C(NCCCN1CCOCC1)c1ccc(Nc2ncc(Cl)c(-c3ccc(Cl)s3)n2)cc1 | binding, competition with immobilised ligand | 1 µM | 61%
CS(=O)(=O)NCC[C@H](NC(=O)c1cncc2c1cnn2-c1ccc(F)cc1)c1ccnc(S(C)(=O)=O)c1 | cell-free assay, competition with immobilised ligand | 1 µM | 100%
COc1cnc(Nc2cccc(S(N)(=O)=O)c2)nc1N1CCN(c2ccccc2)CC1 | binding, competition with immobilised ligand | 1 µM | 66%
F[C@@H]1CCN(c2nccc(-c3cnn4ncccc34)n2)C1 | binding | 1 µM | 91%
O=c1nc(-c2ccccn2)sc2ccccc12 | cell-free assay, competition with immobilised ligand | 1 µM | 100%
CN(c1nccc(-c2cnn3ncccc23)n1)C1CC1 | binding | 1 µM | 100%
Cn1nc(C(F)(F)F)cc1-c1cnc(N2CCc3cc(S(=O)(=O)Nc4c(F)cc(Cl)cc4F)cc(N4CCCC4=O)c32)nc1 | cell-free assay, competition with immobilised ligand | 1 µM | 80%
COc1ncc2cc3ccccc3nc2c1C#N | cell-free assay, competition with immobilised ligand | 5 µM | 94%
CCCOc1ccc([C@H]2[C@H](C(=O)O)[C@@H](c3ccc4c(c3)OCO4)CN2CC(=O)Nc2c(CC)cccc2CC)cc1 | cell-free assay, competition with immobilised ligand | 1 µM | 71%
O=C(Nc1c[nH]nc1C(=O)NC1CCNCC1)c1cc(F)cc(F)c1 | binding, competition with immobilised ligand | 1 µM | 94%
